Paper PMC11061834 (Journal of Natural Products, 2024)

What was measured:
3T3-L1 cells = assay: Cell viability / cytotoxicity, CCK-8 assay; assay type: cell-based; details: CCK-8, 48 h
Procedure, shortened: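 3T3-L1 preadipocytes were seeded at 1 × 10^3 cells per well and incubated for 12 h. They were then exposed to varying concentrations of test compound for 48 h. Viability was measured with the CCK-8 kit following the manufacturer's guidelines, reading optical density at 450 nm. Data are means ± SD from triplicate experiments (n = 3), compared by Student's t test at P ≤ 0.05.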

[1] = cited from earlier work
PPARγ = details: cited from earlier work

Structure (SMILES) | maximum noncytotoxic concentration (3T3-L1 cells) [µM] | antiadipogenic activity (in words) [1] | PPARγ inhibitory effect (in words) (PPARγ)
C=C(c1ccc(O)c(Oc2cc3c(cc2OC)CCN(C)[C@@H]3Cc2ccc(OC)cc2)c1)[C@H]1c2cc(OC)c(OC)cc2CCN1C [Compound 3, 1R,1′S-neoneferine A] | 5 | – | –
C=C(c1ccc(O)c(Oc2cc3c(cc2OC)CCN(C)[C@@H]3Cc2ccc(OC)cc2)c1)[C@H]1c2cc(O)c(OC)cc2CCN1C [Compound 5, 1R,1′S-neoisoliensinine A] | 5 | – | –
COc1ccc(C[C@@H]2c3cc(Oc4cc(C[C@H]5c6cc(OC)c(OC)cc6CCN5C)ccc4O)c(OC)cc3CCN2C)cc1 [Compound 8, 1′-epi-neferine] | 5 | – | –
COc1ccc(C[C@@H]2c3cc(Oc4cc(C[C@@H]5c6cc(OC)c(OC)cc6CCN5C)ccc4O)c(OC)cc3CCN2C)cc1 [Compound 7, neferine] | 10 | antiadipogenic activity | PPARγ inhibitory effect
C=C(c1ccc(O)c(Oc2cc3c(cc2OC)CCN(C)[C@@H]3Cc2ccc(OC)cc2)c1)[C@@H]1c2cc(OC)c(OC)cc2CCN1C [Compound 2, 1R,1′R-neoneferine A] | 15 | – | –
C=C(c1ccc(O)c(Oc2cc3c(cc2OC)CCN(C)[C@@H]3Cc2ccc(OC)cc2)c1)[C@@H]1c2cc(O)c(OC)cc2CCN1C [Compound 4, 1R,1′R-neoisoliensinine A] | 10 | – | –
